The record followed here is ChEMBL document CHEMBL3091366, “New 5-Aryl-1H-imidazoles display in vitro antitumor activity against apoptosis-resistant cancer models, including melanomas, through mitochondrial targeting” (J Med Chem, 2013).

What is called IC50 is the concentration that inhibits the measured activity by half.

The test system of one test is A549. Description: Cytotoxicity against apoptotic-resistant human A549 cells assessed as growth inhibition after 72 hrs by MTT-based colorimetric assay. As to conditions: Homo sapiens, A549, 72 h. In kind it is functional, cell-based. A digest of the protocol:
(§1)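 MTT colorimetric assay, 72 h exposure to the fumarate salt. Read-out is reduction of MTT to formazan by living cells. IC50 is the concentration that reduces the whole cell population by 50%. Six replicates per condition. Where compounds were not tested on every line, apoptosis-sensitive lines were PC3, MCF-7, LoVo and B16F10, and apoptosis-resistant lines were U373, T98G, A549 and SK-MEL-28.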
On the technique in general: Formazan colour is commonly taken as a measure of viable cells.

A further test relates to T98G. As to the kind of experiment: Cytotoxicity against apoptotic-resistant human T98G cells assessed as growth inhibition after 72 hrs by MTT-based colorimetric assay. In kind it is functional, cell-based. As to conditions: Homo sapiens, T98G, 72 h. A digest of the protocol: as §1
A further test has as its system B16-F10. As to the kind of experiment: Cytotoxicity against apoptotic-sensitive mouse B16F10 cells assessed as growth inhibition after 72 hrs by MTT-based colorimetric assay. In kind it is functional, cell-based. As to conditions: B16-F10, 72 h. A digest of the protocol: as §1
The test system of the next test is PC-3. Description: Cytotoxicity against apoptotic-sensitive human PC3 cells assessed as growth inhibition after 72 hrs by MTT-based colorimetric assay. In kind it is functional, cell-based. As to conditions: Homo sapiens, PC-3, 72 h. A digest of the protocol: as §1
In another test the test system is LoVo. Description: Cytotoxicity against apoptotic-sensitive human LoVo cells assessed as growth inhibition after 72 hrs by MTT-based colorimetric assay. In kind it is functional, cell-based. As to conditions: Homo sapiens, LoVo, 72 h. A digest of the protocol:
as §1

The subject of a further test is SK-MEL-28. As to the kind of experiment: Cytotoxicity against apoptotic-resistant human SK-MEL-28 cells assessed as growth inhibition after 72 hrs by MTT-based colorimetric assay. The class given is functional, cell-based. As to conditions: Homo sapiens, SK-MEL-28, 72 h. A digest of the protocol:
as §1

The next test concerns MCF7. As to the kind of experiment: Cytotoxicity against apoptotic-sensitive human MCF7 cells assessed as growth inhibition after 72 hrs by MTT-based colorimetric assay. In kind it is functional, cell-based. As to conditions: Homo sapiens, MCF7, 72 h. A digest of the protocol: as §1
The nature of test [1]: Cytotoxicity against apoptotic-resistant human U373 cells assessed as growth inhibition after 72 hrs by MTT-based colorimetric assay. In kind it is functional, cell-based, U-373MG ATCC. As to conditions: Homo sapiens, U373 MG, 72 h. The essentials:
as §1

Regarding `Cn1c2cnc1OCC/C=C\CCCCOc1ccccc1-2`, the IC50 with A549 turned out to be 74 µM; in the test with T98G it was 100 µM; in the test on B16-F10, 70 µM; in the test with PC-3, 62 µM; in the test with LoVo, 40 µM; in the test with SK-MEL-28 it was 85 µM. Further, the half-inhibitory concentration (IC50) in the test with MCF7 turned out to be 63 µM.

Consider `C=CCCCCOc1nccn1C`, for which the IC50 is over 100 µM with A549; over 100 µM in the test with T98G; 51 µM in the test with B16-F10; over 100 µM in the test with PC-3; over 100 µM in the test on LoVo; over 100 µM in the test on SK-MEL-28. Besides, the IC50 in the test with MCF7 is over 100 µM.

As to `CCCCCCOc1ncc(-c2ccccc2OC)n1C`, the IC50 in the test on A549 was determined as 37 µM; with T98G, 58 µM; with B16-F10, 38 µM; in the test on PC-3, 33 µM; with LoVo it was 27 µM; with SK-MEL-28, 43 µM. Further, the IC50 in the test on MCF7 turned out to be 27 µM.

`CCCCOc1ncc(-c2ccccc2OC)n1C`: the IC50 with A549 stood at 87 µM; in the test with T98G it was 96 µM; in the test on B16-F10 it was 71 µM; with PC-3 it was 71 µM; with LoVo it was 39 µM; with SK-MEL-28, 82 µM. For the same compound, the IC50 in the test on MCF7 worked out at 55 µM.

As for `COc1ccccc1-c1cnc(OCC(F)(F)C(F)(F)C(F)(F)C(F)(F)C(F)(F)F)n1C`, the IC50 in the test on A549 came to 83 µM; in the test on T98G it was 78 µM; with B16-F10 it was 38 µM; in the test on PC-3, 72 µM; in the test on LoVo, 51 µM; with SK-MEL-28 it was 66 µM. Besides, the IC50 in the test on MCF7 is 63 µM.

Consider `C=CCCCCOc1ncc(-c2cc(C(C)C)ccc2OC)n1C`, for which the IC50 in the test on A549 is 4 µM; in the test on T98G it was 6 µM; in the test with B16-F10, 7 µM; with PC-3, 9 µM; in the test with LoVo it was 3 µM; with SK-MEL-28, 3 µM. Moreover, the IC50 with MCF7 is 18 µM.

As to `C=CCCCCOc1ncc(I)n1C`, the IC50 is over 100 µM with A549; over 100 µM in the test with T98G; 51 µM with B16-F10; over 100 µM with PC-3; 84 µM in the test with LoVo; over 100 µM with SK-MEL-28. Also, the half-inhibitory concentration (IC50) with MCF7 is over 100 µM.

In the case of `C=CCCCCOc1nc(-c2ccccc2OC)cn1C`, the IC50 with A549 was 91 µM; in the test on T98G, over 100 µM; with B16-F10, 69 µM; with PC-3 it was 86 µM; in the test on LoVo it was 81 µM; with SK-MEL-28, over 100 µM. The IC50 with MCF7 came to 77 µM.

As to `C=CCCCCOc1ncc(-c2cc(F)c(F)cc2OC)n1C`, the IC50 in the test on A549 is 43 µM; in the test on T98G, 53 µM; with B16-F10, 43 µM; in the test on PC-3, 40 µM; in the test on LoVo it was 36 µM; with SK-MEL-28, 40 µM. Moreover, in the test with MCF7, the IC50 worked out at 32 µM.

Turning to `COc1ccccc1-c1cnc(OCCCc2ccccc2)n1C`, the IC50 in the test on A549 was found to be 3 µM; in the test with T98G it was 3 µM; in the test with B16-F10 it was 7 µM; in the test with PC-3, 27 µM; in the test on LoVo, 3 µM; with SK-MEL-28, 4 µM. Also, the IC50 in the test on MCF7 was 3 µM.

For the compound `C=CCCCCOc1ncc(-c2ccc(Cl)cc2OC)n1C`, the IC50 in the test with A549 amounted to 47 µM; in the test on T98G it was 67 µM; in the test on B16-F10, 43 µM; with PC-3 it was 36 µM; in the test with LoVo it was 35 µM; in the test with SK-MEL-28, 50 µM. Further, in the test on MCF7, the IC50 was found to be 37 µM.

`C=CCCCCOc1ncc(-c2cc(C(F)(F)F)ccc2OC)n1C`: the concentration for half-maximal inhibition (IC50) stood at 62 µM in the test on A549; 88 µM in the test with T98G; 59 µM in the test with B16-F10; 57 µM with PC-3; 51 µM with LoVo; 56 µM with SK-MEL-28. Also, the IC50 in the test with MCF7 worked out at 61 µM.

In the case of `C=CCCCCOc1ncc(-c2cc(Cl)ccc2OC)n1C`, the IC50 in the test on A549 amounted to 34 µM; with T98G, 48 µM; in the test on B16-F10 it was 29 µM; with PC-3, 32 µM; in the test on LoVo, 28 µM; with SK-MEL-28 it was 28 µM. Besides, the concentration for half-maximal inhibition (IC50) with MCF7 turned out to be 25 µM.

Regarding `C#CCCCCOc1ncc(-c2ccccc2OC)n1C`, the 50% inhibitory concentration (IC50) in the test with A549 was determined as 22 µM; with T98G, 35 µM; in the test on B16-F10, 34 µM; in the test on PC-3 it was 21 µM; in the test on LoVo, 11 µM; in the test on SK-MEL-28, 38 µM. In the test on MCF7, the IC50 was 10 µM.

As to `COc1ccc(C)cc1-c1cnc(OCCCCc2ccccc2)n1C`, the IC50 in the test on A549 was 40 µM; in the test with T98G it was 44 µM; with B16-F10 it was 34 µM; with PC-3, 43 µM; with LoVo it was 27 µM; in the test with SK-MEL-28, 42 µM. Further, the IC50 in the test with MCF7 turned out to be 28 µM.

Turning to `C=CCCCCOc1cc2ccccc2cc1-c1cnc(OCCC=C)n1C`, the IC50 was found to be 21 µM with A549; 32 µM in the test with T98G; 27 µM in test [1]; 14 µM in the test with PC-3; 25 µM with LoVo; 25 µM in the test with SK-MEL-28. Moreover, the IC50 in the test on MCF7 turned out to be 25 µM.

As to `C=CCCCCOc1ncc(-c2cccc(OC)c2OC)n1C`, the IC50 is 43 µM in the test with A549; 35 µM with T98G; 27 µM in the test with B16-F10; 36 µM with PC-3; 11 µM in the test on LoVo; 27 µM with SK-MEL-28. The 50% inhibitory concentration (IC50) with MCF7 came to 28 µM.

Regarding `C=CCCCCCOc1ncc(-c2ccccc2OCCCCC=C)n1C`, the IC50 worked out at 62 µM with A549; 63 µM with T98G; 76 µM in test [1]; 70 µM in the test on PC-3; 32 µM in the test on LoVo; 79 µM in the test with SK-MEL-28. Besides, the 50% inhibitory concentration (IC50) in the test on MCF7 worked out at 63 µM.

Consider `Cn1c2cnc1OCCCCCCCCCOc1ccccc1-2`, for which the IC50 in the test with A549 came out at 69 µM; in the test with T98G, 74 µM; in test [1], 78 µM; with PC-3 it was 61 µM; in the test with LoVo, 34 µM; in the test with SK-MEL-28, 72 µM. Besides, the IC50 in the test on MCF7 came to 71 µM.

Take `C=CCCCCOc1ccc(C)cc1-c1cnc(OCCC=C)n1C`: the IC50 with A549 is 59 µM; in the test with T98G it was 94 µM; in test [1] it was 33 µM; with PC-3, 59 µM; in the test with LoVo, 41 µM; in the test with SK-MEL-28 it was 83 µM. Moreover, the IC50 in the test on MCF7 came to 53 µM.

For the compound `Cn1c2cnc1OCCCCCCCCOc1cc3ccccc3cc1-2`, the IC50 in the test on A549 came to 26 µM; in the test on T98G, 32 µM; in test [1] it was 24 µM; with PC-3, 25 µM; in the test on LoVo, 16 µM; in the test with SK-MEL-28, 23 µM. Further, the IC50 in the test with MCF7 amounted to 19 µM.

`C=CCCCCOc1ccc(OC)cc1-c1cnc(OCCC=C)n1C`: the IC50 came out at 43 µM in the test on A549; 74 µM with T98G; 67 µM in test [1]; 43 µM in the test on PC-3; 33 µM with LoVo; 62 µM in the test on SK-MEL-28. Also, the IC50 in the test with MCF7 stood at 37 µM.
